According to article PMC5862033 (Molecular psychiatry, 2017):

Legend:
[1] = used as correction in blood contamination formula; cited from earlier work
[2] = study did not use labelled OT; cited from earlier work
[3] = statement in discussion, no reference given; cited from earlier work
[4] = d5 OT pharmacokinetics in plasma and CSF after IN and IV administration; assay type: in vivo, rhesus monkeys (Macaca Mulatta); conditions: for Drug targeting efficiency percentage (DTE%), single monkey: 80 IU d5 OT IN vs IV, AUC0-60 min, individual monkey
Outline: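 Rhesus monkeys sedated IM: ketamine (10 mg/kg), dexdomitor (0.01 mg/kg), glycopyrrolate 0.01 mg/kg i.m.; 80 IU deuterated test compound given IN or IV (1 mL normal saline, leg vein), IN saline control, counterbalanced weekly sessions. Blood and CSF drawn pre-dose and 10–60 min. Samples acetonitrile-precipitated, SPE-cleaned at pH 3.0, LC-MS/MS. Non-compartmental AUC0–60, Cmax, Tmax; bioavailability and DTE from AUC ratios.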

CC[C@H](C)[C@@H]1NC(=O)[C@H](Cc2ccc(O)cc2)NC(=O)[C@@H](N)CSSC[C@@H](C(=O)N2CCC[C@H]2C(=O)N[C@@H](CC(C)C)C(=O)NCC(N)=O)NC(=O)[C@H](CC(N)=O)NC(=O)[C@H](CCC(N)=O)NC1=O [OT, Oxytocin]
Fraction of OT that is not protein bound [1]: 0.7 | Fraction of OT crossing the BBB [2]: ~ .002%

atosiban
Passage of the BBB [3]: does not pass the BBB

d5-oxytocin [d5 OT]
Drug targeting efficiency percentage (DTE%), single monkey ([4]; first of 4 values listed): 33.6% | Drug targeting efficiency percentage (DTE%), single monkey ([4]; second of 4 values listed): 50.5% | Drug targeting efficiency percentage (DTE%), single monkey ([4]; third of 4 values listed): 154.6% | Bioavailability post IN administration for plasma and CSF ([4]; 100 x (AUC IN/AUC IV), 80 IU d5 OT, plasma and CSF, values only in words): similar, albeit low
